Results taken from ChEMBL document CHEMBL3243931, “Dihydroretinoic acids and their derivatives. Synthesis and biological activity” (1977).
Activity calls are given as the source filed them. The rule behind the calls is not given here.

How the values were obtained:
[1] = test system: Mus musculus; assay: Activity against chemically-induced skin papillomas in Swiss albino mouse assessed as change in total papilloma diameter at 80 mg/kg/day, ip administered five times per week for 2 weeks measured on day 14; assay type: functional; conditions: route intraperitoneal
[2] = Increase in RNA content in mouse epidermal cells at 1 nM after 3 days; assay type: functional
In short: (§1)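 Mouse skin epidermal cell cultures grown 3 days with retinoid added from Me2SO stock (final Me2SO ≤1.0%); controls received equivalent Me2SO and no retinoid. RNA measured; value is percentage increase over control cultures; 6–9 cultures per concentration.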

[3] = Increase in RNA content in mouse epidermal cells at 0.1 uM after 3 days; assay type: functional; in short: as §1
[4] = test system: Hamster; assay: Reversal of keratinized lesions in vitamin A deficient hamster tracheal organ culture assessed as cultures with keratin and keratohyaline granules at 10 nM after 7 days (reference value: 93%); assay type: functional, Cricetinae, Trachea
[5] = Increase in RNA content in mouse epidermal cells at 1 uM after 3 days; assay type: functional; in short: as §1
[6] = Increase in RNA content in mouse epidermal cells at 10 nM after 3 days; assay type: functional; in short: as §1
[7] = organism: Mus musculus; assay: Increase in protein content in mouse epidermal cells; assay type: functional, cell-based
In short: (§2)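 Mouse skin epidermal cell cultures with retinoid added to the medium from Me2SO stock (final Me2SO ≤1.0%); controls given equivalent Me2SO; increase in DNA or protein content measured relative to cultures without retinoid.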

[8] = test system: Hamster; assay: Reversal of keratinized lesions in vitamin A deficient hamster tracheal organ culture assessed as cultures with keratin and keratohyaline granules at 0.1 uM after 7 days (reference value: 93%); assay type: functional, Cricetinae, Trachea
[9] = organism: Mus musculus; assay: Increase in DNA content in mouse epidermal cells; assay type: functional, cell-based; in short: as §2
[10] = test system: Hamster; assay: Reversal of keratinized lesions in vitamin A deficient hamster tracheal organ culture assessed as cultures with keratin and keratohyaline granules at 1 nM after 7 days (reference value: 93%); assay type: functional, Cricetinae, Trachea
[11] = test system: Mus musculus; assay: Activity against chemically-induced skin papillomas in Swiss albino mouse assessed as change in total papilloma diameter at 10 mg/kg/day, ip administered five times per week for 2 weeks measured on day 14; assay type: functional; conditions: route intraperitoneal
[12] = test system: Hamster; assay: Reversal of keratinized lesions in vitamin A deficient hamster tracheal organ culture assessed as cultures with keratin and keratohyaline granules at 1 uM after 7 days (reference value: 93%); assay type: functional, Cricetinae, Trachea
[13] = test system: Mus musculus; assay: Activity against chemically-induced skin papillomas in Swiss albino mouse assessed as change in total papilloma diameter at 160 mg/kg/day, ip administered five times per week for 2 weeks measured on day 14; assay type: functional; conditions: route intraperitoneal
[14] = Increase in RNA content in mouse epidermal cells at 0.1 nM after 3 days; assay type: functional; in short: as §1
[15] = test system: Mus musculus; assay: Activity against chemically-induced skin papillomas in Swiss albino mouse assessed as change in total papilloma diameter at 40 mg/kg/day, ip administered five times per week for 2 weeks measured on day 14; assay type: functional; conditions: route intraperitoneal

Row | Structure (SMILES) | Activity [1] | Activity [2] | Activity [3] | Activity [4] | Activity [5] | Activity [6] | Cultures with keratinized lesions [8] | also measured
1 | COC(=O)/C=C(\C)CC/C=C(C)/C=C/C1=C(C)CCCC1(C)C | -13% | 3% | 5% | 83% | 21% | 9% | 24% | Activity [7]: Active; Activity [9]: Active
2 | COC(=O)/C=C(C)/C=C/C=C(\C)CCc1c(C)cc(N(C)C)cc1C | 20% | – | – | – | – | – | – | –
3 | COC(=O)/C=C(C)/C=C/C=C(\C)CCc1c(C)cc(OC)c(Cl)c1C | 1% | – | – | – | – | – | – | –
4 | COc1cc(C)c(/C=C/C(C)=C/C=C/C(C)=C/C(=O)O)c(C)c1C [ACITRETIN] | – | – | – | 35% | – | – | 0% | Activity [10]: 100%; Activity [11]: -43%; Activity [12]: 0%
5 | COC(=O)/C=C(\C)CC/C=C(C)/C=C/c1c(C)cc(C)c(Cl)c1C | 29% | – | – | – | – | – | – | –
6 | CC(/C=C/C1C(C)CCCC1(C)C)=C\C=C\C(C)=C\C(=O)O (stereo not drawn) | – | – | – | 0% | – | – | 0% | Activity [10]: 6%; Activity [11]: -9%
7 | CCOC(=O)/C=C(C)/C=C/C=C(C)/C=C/C1=C(C)CCCC1(C)C | -47% | 23% | 102% | 0% | 123% | 57% | 0% | –
8 | COc1cc(C)c(CC/C(C)=C/C=C/C(C)=C/C(=O)O)c(C)c1C | -35% | – | – | 85% | – | – | 63% | Activity [12]: 0%
9 | CCOC(=O)CC(C)/C=C/C=C(C)/C=C/C1=C(C)CCCC1(C)C (stereo not drawn) | – | 12% | 13% | 83% | 69% | 12% | 12% | Activity [13]: -14%; Activity [7]: Active; Activity [9]: Active
10 | COC(=O)/C=C(C)/C=C/C=C(C)/C=C/C1=C(C)CCCC1(C)C [RETINOIC ACID METHYL ESTER] | – | 8% | 75% | 0% | 126% | 25% | 0% | –
11 | COc1cc(C)c(/C=C/C(C)=C/CC/C(C)=C/C(=O)O)c(C)c1C | -17% | – | – | 86% | – | – | 44% | Activity [12]: 0%; Activity [13]: -66%
12 | CC1=C(CC/C(C)=C/C=C/C(C)=C/C(=O)O)C(C)(C)CCC1 | -33% | 1% | 115% | 25% | 106% | 82% | 0% | Activity [7]: Active; Activity [9]: Active
13 | CC1=C(/C=C/C(C)=C/C=C/C(C)=C/C(=O)O)C(C)(C)CCC1 [TRETINOIN] | – | 68% | – | 3% | – | 100% | 0% | Activity [10]: 0%; Activity [14]: 19%; Activity [15]: -55%
14 | CC1=C(/C=C/C(C)C/C=C/C(C)=C/C(=O)O)C(C)(C)CCC1 (racemic) | – | 3% | 29% | 96% | 118% | 28% | 52% | Activity [7]: Active; Activity [9]: Active
15 | CC1=C(CC/C(C)=C/C=C/C(C)=C\C(=O)O)C(C)(C)CCC1 | -28% | – | – | – | – | – | – | –
16 | COC(=O)/C=C(\C)CC/C=C(C)/C=C/c1c(C)cc(OC)c(Cl)c1C | 29% | – | – | – | – | – | – | –
